Data taken from ChEMBL document CHEMBL1123879, “Synthesis and antiarrhythmic activity of novel 3-alkyl-1-[omega-[4-[(alkylsulfonyl)amino]phenyl]-omega- hydroxyalkyl]-1H-imidazolium salts and related compounds” (J Med Chem, 1987).

Columns and labels:
Canis familiaris [1] = species: Canis familiaris; assay: Maximum observed change in ADP95 from control value was determined in isolated canine cardiac uM; assay type: functional, Canis lupus familiaris
Outline: (§1)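 Canine cardiac Purkinje fibres in gassed physiological saline (95% O2–5% CO2, pH 7.35–7.40) at 36 ± 0.5 °C. Paced at 1.0 Hz with 2 ms pulses at twice diastolic threshold. Intracellular microelectrode recording after up to 1 h of stabilisation; 30 min exposure per concentration; one compound per fibre, with vehicle controls. Readout is concentration giving a 20% change in APD95, or maximal APD95 change; log mean with 90% CI when n > 2.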

Canis familiaris [2] = assay: In vivo intraduodenal activity in mongrel dogs was assessed by percent change in heart rate at active dose of 30 mg/kg, administered intradermally; assay type: functional, Canis lupus familiaris; conditions: in the assay text read “intraduodenally” for “intradermally”
Outline: (§2)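 Healthy dogs (8–20 kg) of either sex, pentobarbital 30 mg/kg iv, ventilated, temperature held at 36 ± 0.5 °C. Compound given intraduodenally as suspension in 0.5% tragacanth. HR, BP and FRP measured at 45 min postdose; second dose if FRP/conduction change below 12%. Active dose means FRP change ≥ 12%; HR and BP given as % change, mean ± SEM.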

Canis familiaris [3] = species: Canis familiaris; assay: Concentration that causes 20% increase in ADP95 (action potential duration at 95% repolarization) was determined on isolated canine cardiac Purkinje fibers (0.01-10 uM concentration range); assay type: functional, Canis lupus familiaris, Purkinje fiber; outline: as §1
Canis familiaris [4] = assay: In vivo intraduodenal activity in mongrel dogs was assessed by percent change in blood pressure at active dose of 30 mg/kg, administered intradermally; assay type: functional, Canis lupus familiaris, Artery; conditions: in the assay text read “intraduodenally” for “intradermally”; outline: as §2
Canis familiaris [5] = species: Canis familiaris; assay: Maximum observed change in FRP from control was determined in isolated canine ventricular muscle fibers at a concentration of 100 uM; assay type: functional, Canis lupus familiaris, Muscle tissue
Outline: (§3)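 Canine right ventricular papillary muscle strips superfused with O2/CO2-gassed saline at 36 ± 0.5 °C. Bipolar electrogram recording. Stimulated at 4× diastolic threshold (2 ms pulses), equilibrated 60 min. FRP measured at 1000 ms cycle length by S2 after every tenth S1 at shortening intervals. Cumulative concentrations; one compound per strip, with vehicle controls. Readout is concentration giving a 20% FRP change, or maximal change; log mean with 90% CI when n > 2.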

Canis familiaris [6] = assay: In vivo antiarrhythmic efficacy in a programmed electrical stimulation (PES) model of mongrel dogs reported as number of animals effective at dose range of 0.3-30 mg/kg.; assay type: functional, Canis lupus familiaris, Heart
Outline: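 Mongrel dogs (8–17 kg) with two-stage LAD occlusion 24 h earlier, anesthetized with thiopental 15 mg/kg and ventilated; open chest. PES induces SVT/VF; two control arrhythmias 30 min apart. Compound given as 10-min iv infusion, PES repeated 20 min later, dose escalated while still inducible; noninducibility counts as effective. HR and BP reported as % change at effective dose, mean ± SEM.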

Canis familiaris [7] = species: Canis familiaris; assay: Concentration that causes 20% increase in functional refractory period (FRP) was determined on isolated canine ventricular muscle fibers; NR = never reached; conditions: Canis lupus familiaris; Muscle tissue; outline: as §3
Canis familiaris [8] = species: Canis familiaris; assay: Concentration that causes 20% increase in functional refractory period (FRP) was determined on isolated canine ventricular muscle fibers; parameters: species or system Canis lupus familiaris, Muscle tissue; outline: as §3
Canis familiaris [9] = assay: In vivo intraduodenal activity in mongrel dogs was assessed by % change in blood pressure (10 mg/kg administered intradermally); assay type: functional, Canis lupus familiaris, Artery; conditions: in the assay text read “intraduodenally” for “intradermally”; outline: as §2
Canis familiaris [10] = species: Canis familiaris; assay: Maximum observed change in FRP from control was determined in isolated canine ventricular muscle fibers at a concentration of 10 uM; assay type: functional, Canis lupus familiaris, Muscle tissue; outline: as §3
Canis familiaris [11] = species: Canis familiaris; assay: Maximum observed change in FRP from control was determined on isolated canine ventricular muscle fibers at a concentration of 100 uM; assay type: functional, Canis lupus familiaris, Muscle tissue; outline: as §3
Canis familiaris [12] = species: Canis familiaris; assay: Concentration that causes 20% increase in ADP95 (action potential duration at 95% repolarization) was determined on isolated canine cardiac Purkinje fibers; assay type: functional, Canis lupus familiaris, Purkinje fiber; outline: as §1
Canis familiaris [13] = assay: In vivo intraduodenal activity in mongrel dogs was assessed by % change in heart rate (10 mg/kg administered intradermally); assay type: functional, Canis lupus familiaris; conditions: in the assay text read “intraduodenally” for “intradermally”; outline: as §2

## C[n+]1ccn(CC(=O)c2ccc(NS(C)(=O)=O)cc2)c1.[Cl-]
Canis familiaris [1]
  Max delta APD95: 38%
Canis familiaris [2]
  Heart rate: -19%
Canis familiaris [3]
  Activity: 2.3 µM
Canis familiaris [4]
  Blood pressure: 3%
Canis familiaris [5]
  Max delta FRP: 15%
Canis familiaris [6]
  No. effective: 0
Canis familiaris [7]
  Activity: Not recorded

## Cc1n(CC(O)c2ccc(NS(C)(=O)=O)cc2)cc[n+]1C.[Cl-] (stereo not given)
Canis familiaris [8]
  Activity: 0.2 µM
Canis familiaris [1]
  Max delta APD95: 51%
Canis familiaris [9]
  Blood pressure: 3%
Canis familiaris [10]
  Max delta FRP: 44%
Canis familiaris [11]
  Max delta FRP: 56%
Canis familiaris [12]
  Activity: 0.8 µM
Canis familiaris [13]
  Heart rate: -20%
Canis familiaris [6]
  No. effective: 0
